Data on 47 sequences can be found in the EternaBench riboswitch data.

One may read the apparent Kd as the concentration giving half-maximal binding under the conditions of the assay.

The subject of the data set is MS2 coat protein. Nature of the data set: apparent Kd, MS2 coat protein; higher = weaker binding; RNA-MaP array. The method in brief: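 Fluorescently labeled MS2 coat protein, from 1.5 nM to 3 μM, was incubated at room temperature with designed RNAs transcribed on an Illumina sequencing chip from sequenced DNA templates. Times ran from 0.8–1.5 h at the lowest concentrations to 10–20 min at the highest, in Tris-HCl pH 7.5 buffer with KCl, MgCl2, BSA, DTT, tRNA and Tween20, with or without input ligand. Each apparent Kd is the median of per-cluster binding-curve fits, and designs with fewer than 10 measured clusters were excluded.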

Where [1] appears, read: designed as: OFF switch for flavin mononucleotide, no ligand.
[2] abbreviates: ligand present: flavin mononucleotide, designed as: OFF switch for flavin mononucleotide.
The mark [3] stands for this setting: designed as: ON switch for flavin mononucleotide, no ligand.
Setting [4] is: ligand present: flavin mononucleotide, designed as: ON switch for flavin mononucleotide.
Setting [5] is: designed as: OFF switch for tryptophan, no ligand.
Where [6] appears, read: ligand present: tryptophan, designed as: OFF switch for tryptophan.
The mark [7] stands for this setting: designed as: ON switch for tryptophan, no ligand.
The mark [8] stands for this setting: ligand present: tryptophan, designed as: ON switch for tryptophan.

For the sequence “AGAUUUGCAGGAUAUACCGGUACAAACAUGAGGAUCACCCAUGUAACGCAUGGUCAGUGAGUAGAAGGGCACGUAG”, the “apparent Kd” value by setting is: under setting [1], 31.4 nM; under setting [2], 24 nM. “AGCUAUUUUUGGGAGGAUAUUAUGAGCAGUACAUGAGGAUCACCCAUGUUAGUAAUAUACAUUGGUAAGAAGGCCCAAUCAUAAGG”: the “apparent Kd” value was 34.6 nM under setting [3] and 25.1 nM under setting [4]. “GGUGUUACGUCGGCCGCCACUAUACUACAUGAGGAUCACCCAUGUCAUCCCUUCAAUUGGUAGCCUAGGACCGGGACAGAAUUCG”: the “apparent Kd” value by setting is: under setting [5], 43.4 nM; under setting [6], 47.2 nM. On to “UCGGUGUAAGAGAAGGAAGUGUUCGCAGGCCAAGGCUCAUUGGCUACAUGAGGAUCACCCAUGUCUUAGGAUAUCUGCGCUCCG”, for which the “apparent Kd” value under setting [3] was determined as 45.6 nM and the “apparent Kd” value under setting [4] was 16.7 nM. On to “GGUUUUUCUGUUAGGAUAUUUCAUGACAGGCGAUGAAAGAAGGAACAUGAGGAUCACCCAUGUGUUUGAGAUAA”, for which the “apparent Kd” value under setting [1] was found to be 9.57 nM and the “apparent Kd” value under setting [2] amounted to 10.6 nM. Take “GGAAAACACAAGAAGGCGUCGGACUGGGCGAGACGAGGAUAUUGUAGCUCUAAUCGUGGACAGACAUGAGGAUCACCCAUGUCG”: the “apparent Kd” value was determined as 7.93 nM under setting [3] and 6.18 nM under setting [4]. In the case of “GCCAAGCAGGGAGGAUAUACAGGCAAUAAGUGAUUAGAAGAACAAAACAUGAGGAUCACCCAUGUGAAGAAGGCCCAUUCGGAA”, the “apparent Kd” value under setting [1] amounted to 12.1 nM and the “apparent Kd” value under setting [2] came to 10.9 nM. Consider “AGGAAUGUCACGGCCGCCACUGACGCUAAAAUGGGCUCGAGCCGACAUGAGGAUCACCCAUGUUCCAGGACCGGGUGAAUCCUGG”, for which the “apparent Kd” value was 174 nM under setting [7] and 123 nM under setting [8]. Consider “CCUUUAGAUGUGAGGAUAUGUACUUGACUUUCAUGACAGAAGGCACAUGAGGAUCACCCAUGUAGUGUCAUUGG”, for which the “apparent Kd” value runs as follows: under setting [1], 10.4 nM; under setting [2], 36.4 nM.

With “AAUCAACUUAGAGGAUAUAAGCUUAAAAUAGGGUUAGAAGGCUAUGGUACUAAUGAUCCGUCAACAUGAGGAUCACCCAUGUAG”, the “apparent Kd” value came to 45 nM under setting [1] and 37.2 nM under setting [2].

As for “CCAGGUUGAAUAGGAUAUCGAGUCCGUCACAUGAGGAUCACCCAUGUAUGCCAAGCUAGAGCGUGCGAGAAGGAUUAGGCCAUC”, the “apparent Kd” value under setting [4] was 15.5 nM. On to “GAACCCAAGGUGAGGAUAUUCGAAGCAACAAAAGGGAAGAAGGCACAUGAGGAUCACCCAUGUAAGAAAGAUAA”, for which the “apparent Kd” value came to 8.35 nM under setting [1] and 9.52 nM under setting [2].

“CGACAGCACAUAGGAUAUCAGCAAGAACUAACAUGAGGAUCACCCAUGUAUGGAUGAACAUAAAAUGAGAAGGAAGGCGAAUUA”: the “apparent Kd” value under setting [3] was determined as 22.2 nM and the “apparent Kd” value under setting [4] came to 17.9 nM. For “GGGUUACACACAUGAGGAUCACCCAUGUUUGCGUGGGCGGGCAGAAGGAGAACCGGAUUACACUUCUAGGAUAUGCAGAUGAUC”, the “apparent Kd” value by setting is: under setting [3], 23.6 nM; under setting [4], 28.2 nM. Turning to “AGGAAAGAAGAAGGAUAUCAGUUACGGACAUGAGGAUCACCCAUGUACGUAGGGUGAACCCUGAUUGAGAAGGUCUGUGUUUUA”, the “apparent Kd” value under setting [3] was determined as 23.1 nM and the “apparent Kd” value under setting [4] worked out at 13.4 nM. Consider “AAAGGUUGAGGAUAUCAUCCUCCAAACAUGAGGAUCACCCAUGUUGAUCUUCACGUACGAUGAGAAGGCAACACCU”, for which the “apparent Kd” value was found to be 585 nM under setting [1] and 683 nM under setting [2].

For “ACACACAUGAGGAUCACCCAUGUCUAUAUACGAGGACCGGUACGGCCGCCACUCGUGAGAUCGCGAGAGACAGCUUUGGGCUAGU”, the “apparent Kd” value worked out at 14.6 nM under setting [7] and 19.2 nM under setting [8]. “GCCAAGCUCUAAGGAUAUGUUCACACCGGUGAGACAGAAGGUAGUAGUGUACUGCACAUGAGGAUCACCCAUGUAAACGGAUAA”: the “apparent Kd” value is, setting by setting: under setting [3], 64.2 nM; under setting [4], 14.9 nM.

For the sequence “CUCGUGUUAGGAUAUGACGUCCCGCGCUCCGUUAACUAAUUUCAGAAGGAACAUGAGGAUCACCCAUGUUGGUG”, the “apparent Kd” value runs as follows: under setting [1], 150 nM; under setting [2], 59.7 nM. “AUACCACCUUCGGCCGCCACUAUGUAUGGGUUCCCAACGUUGAAGGACAUGAGGAUCACCCAUGUUAGGACCGGGAAAAGUGCCU”: the “apparent Kd” value by setting is: under setting [5], 87.9 nM; under setting [6], 161 nM. “GACAUGGGACAGAAGGCGCGUCACAUUUUUAUGCGAGGAUAUGUCACUACAUGAGGAUCACCCAUGUGAGUUGGGAUCUCGAAA”: the “apparent Kd” value reads like this: under setting [1], 26.5 nM; under setting [2], 64.1 nM. The corresponding values for “AAAGAACAAGGAUAUACAUGAGGAUCACCCAUGUCACAGAUAGUAGAACCACAAGCAUGUAGAAGGUGAGUCUA” are 11.5 nM and 9.61 nM. In the case of “AACAGUAUUAUAGAUACCAGCAGGUCAUAAGACAUGAGGAUCACCCAUGUGAAUGAGGUAUGCCCUUGGCAGCUAUGAGGUCCUC”, the “apparent Kd” value is 173 nM (designed as: ON switch for theophylline, no ligand) and 128 nM (ligand present: theophylline, designed as: ON switch for theophylline). For “AUAACACAUGAGGAUCACCCAUGUAAGGAUAUAGUAGCAAUGGAAAGAAAUCUAUCCUCUAGAAGGUACACGGC”, the “apparent Kd” value by setting is: under setting [1], 18.5 nM; under setting [2], 15.3 nM. On to “UGACACAUGAGGAUCACCCAUGUCGCGAAACGAGGACCGGUACGGCCGCCACUCGCACAAACUCCUCUCCAGCACCAGCUUUUAG”, for which the “apparent Kd” value is, setting by setting: under setting [7], 19.4 nM; under setting [8], 15.5 nM. Turning to “ACCAGGCAAGGAUAUGGUUCUGUAAACAUGAGGAUCACCCAUGUAUUUAAUUCAUGUUGGCCAGAAGGUGCUUUCG”, the “apparent Kd” value by setting is: under setting [1], 14.8 nM; under setting [2], 13.3 nM. Take “GGGACACAUGAGGAUCACCCAUGUUGAUGACUUUGAGGAUAUUAGCAAAUUCUGGUCCGCUAAGAAGGCAAGGAAG”: the “apparent Kd” value under setting [3] turned out to be 18.8 nM and the “apparent Kd” value under setting [4] was 9.82 nM. With “CCAGAUUUAGGAUAUACAUGAGGAUCACCCAUGUGGGAUUUAGUGCGGUUUAUGCAACGUAGAAGGAAAUCAGG”, the “apparent Kd” value under setting [1] was determined as 31.6 nM and the “apparent Kd” value under setting [2] amounted to 71.4 nM. The like results for “GUGAUGCAGCAGAAGGGAUCGCUAAGGUUGUAAUCAGGAUAUGCAGUCGCUAGGGCGCCUCGACAUGAGGAUCACCCAUGUUUG” were, in that order, 52.7 nM and 61.7 nM. Consider “UCUCUUAAAGCAGGAUAUGAAAUCCACCAGGAAUCAGAAGGGCUCAACGUUACAUGAGGAUCACCCAUGUCCCUUAUGACAAUA”, for which the “apparent Kd” value is, setting by setting: under setting [1], 7.83 nM; under setting [2], 9.35 nM.

For the sequence “UCCGGCGUUGACUAGGAUAUACGGAGGGUAACAUGAGGAUCACCCAUGUAAAGAACUAAAACAGCGUAGAAGGAGUCCAAAGCGAC”, the “apparent Kd” value reads like this: under setting [3], 28 nM; under setting [4], 19.1 nM. Consider “AGACAAAAGGAGAAGGAGGUAAAGAUAUAAAGGUGAAGUAAUGGACAUGAGGAUCACCCAUGUACCUAGGAUAUCCAGGGCGAU”, for which the “apparent Kd” value turned out to be 26.8 nM under setting [1] and 33.6 nM under setting [2]. As to “CGGCAGAAAGUGAGGAUAUCGGUUGUAUGAGGAGACGAGAAGGCACAUGAGGAUCACCCAUGUUAGUAGUCCAC”, the “apparent Kd” value under setting [1] came out at 9.54 nM and the “apparent Kd” value under setting [2] was determined as 8.8 nM.

With “AUGUUCGUAAAGAAGGAUCAGGUGAUAUAUGUCAACAUGAGGAUCACCCAUGUGCGGGACGUAAGAUAGGAUAUUUGAGAUCAU”, the “apparent Kd” value is, setting by setting: under setting [1], 14.3 nM; under setting [2], 10.8 nM.

For the sequence “GCACUUAUAGCAGGAUAUCUUUAAACACCGAAAGGUAGCGGUACAUGAGGAUCACCCAUGUCAACAGAGAAGGGCUCAUAGUCU”, the “apparent Kd” value under setting [3] worked out at 11.1 nM and the “apparent Kd” value under setting [4] is 8.63 nM. For “GCUCGAGGGCAAGGAUAUAGGGAGAAACAACGCCUAGAAGGUGCACACAUGAGGAUCACCCAUGUUUCUCUAUGACGGAUCAUC”, the “apparent Kd” value is, setting by setting: under setting [1], 18.1 nM; under setting [2], 17.3 nM. Consider “GUCUGGAUGUAGGAUAUGUGUCCGUGCUAGGGUACAGAAGGACAGACAUGAGGAUCACCCAUGUGGAUCAACCG”, for which the “apparent Kd” value under setting [1] was 22.6 nM and the “apparent Kd” value under setting [2] worked out at 38.2 nM. Consider “GCUGAUAUCAAGAAGGCGAUCAGGGAAUAAGAGACAUGAGGAUCACCCAUGUACGCCAUUUGUAUCGAGGAUAUUGAAAAUAGG”, for which the “apparent Kd” value runs as follows: under setting [3], 24.4 nM; under setting [4], 7.42 nM. Take “UGCGACAAGUGAAUACUUUGUUCUAGAGAUACCAGUUCCCGAGUGAACCCUUGGCAGCUCCCAACAUGAGGAUCACCCAUGUAUU”: the “apparent Kd” value reads like this: (designed as: OFF switch for theophylline, no ligand) 14.5 nM; (ligand present: theophylline, designed as: OFF switch for theophylline) 28.5 nM. For “CAGUUACUGUAGAAGGAUAUCAUUAAUACGGAUAUAGGAUAUACUCCGGGUGGAAUCGUGAACAUGAGGAUCACCCAUGUUUCG”, the “apparent Kd” value is 10.2 nM under setting [1] and 8.6 nM under setting [2]. The corresponding values for “GCUGCCUGGACAUGAGGAUCACCCAUGUGGACAAUACUGGCUUAGGAUAUUUGAUUGAAGUUUGGAAAGAAGGAAGCAUACAGC” are 9.17 nM and 8.14 nM. In the case of “CUCGUUUAAGAGGAUAUUUCGUCCGCUCUCGGGAAAGAAGGCUUGACAUGAGGAUCACCCAUGUAUACGUUGGA”, the “apparent Kd” value runs as follows: under setting [1], 9.46 nM; under setting [2], 13.9 nM.

Turning to “UUUGCAGUCGAGAAGGCAAACACAUGAGGAUCACCCAUGUAGACGAGGUAUGUUAUUUCGGGAGUUGAGGAUAUCGUGGUAGGU”, the “apparent Kd” value came out at 27.8 nM under setting [3] and 13.8 nM under setting [4]. Turning to “ACCGUAUGGGAGAAGGAACUAUGUUAGACAUGAGGAUCACCCAUGUUCCAGAAUGUAGGGCUCAGUUAGGAUAUCCAAUUCAGA”, the “apparent Kd” value under setting [1] was found to be 11.1 nM and the “apparent Kd” value under setting [2] was determined as 21.8 nM.

With “GGAGUUCUAGGAUAUAAUUCGUGGUACAUGAGGAUCACCCAUGUCGCUGAUGCAUCGCCUUUAGAAGGAGAGAUCU”, the “apparent Kd” value reads like this: under setting [1], 9.03 nM; under setting [2], 9.49 nM. For the sequence “UCUAACAUGAGGAUCACCCAUGUACCGUCCCGAGGACCGGUACGGCCGCCACUCGUCUUGCUAAAACUGAAGUGAUCACAAGCCU”, the “apparent Kd” value under setting [7] worked out at 20.2 nM and the “apparent Kd” value under setting [8] was 30.8 nM. With “CGCCCGUACUCAGGAUAUCGAAGUACGAGCCAAAUUAUGUCGGACAUGAGGAUCACCCAUGUGGGCGAGAAGGGAGAACGUGCG”, the “apparent Kd” value under setting [1] is 29.4 nM and the “apparent Kd” value under setting [2] is 16.4 nM.
